ChEMBL document CHEMBL4257552, “2-Aminobenzimidazoles as antibiofilm agents against Salmonella enterica serovar Typhimurium” (Medchemcomm, 2018)

Experiments:
Salmonella typhimurium [1] = experiment: Antibiofilm activity against Salmonella typhimurium ATCC 14028 after 24 hrs by crystal violet staining based assay; assay type: functional, organism-based, Salmonella enterica subsp. enterica serovar Typhimurium; conditions: Salmonella enterica, ATCC 14028, 24 h
Procedure, shortened: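 S. Typhimurium ATCC 14028 overnight TSB culture subcultured to OD600 0.08 in 1:20 TSB:water, compound added at set concentrations, static incubation in PVC 96-well plates 24 h at 30 °C. IC50 from dose-response curves.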

Galleria mellonella = experiment: Toxicity in Galleria mellonella at 400 mg/kg; assay type: organism-based; conditions: in vivo
Salmonella typhimurium [2] = experiment: Inhibition of planktonic growth of Salmonella typhimurium ATCC 14028 after 2 to 24 hrs; assay type: organism-based; conditions: salmonella enterica subsp. enterica serovar typhimurium
Procedure, shortened: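 Overnight TSB culture diluted into fresh 1:20 TSB (OD600 0.08), 3 mL tubes with compound or untreated control, shaken at 30 °C. Samples at 2, 4, 6, 8 and 24 h serially diluted in 1:20 TSB, plated on nutrient agar, incubated overnight at 37 °C, and colonies counted.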

| SMILES | IC50 (Salmonella typhimurium [1]) | also measured |
| --- | --- | --- |
| CCc1ccc(C(=O)Nc2ccc3c(c2)nc(N)n3CCCc2ccccc2)cc1 | 20 to 40 µM |  |
| CCCCCc1ccc(C(=O)Nc2ccc3c(c2)nc(N)n3CCc2c[nH]c3ccccc23)cc1 | 10 to 15 µM |  |
| Cl.Nc1nc2cc(NC(=O)c3cc(Cl)cc(Cl)c3)ccc2n1CCCc1ccccc1 | 10 to 15 µM | Activity (Galleria mellonella): Non-Toxic |
| CCCCCc1ccc(C(=O)Nc2ccc3[nH]c(N)nc3c2)cc1 | 20 to 40 µM |  |
| CCCCCc1ccc(C(=O)Nc2ccc3c(c2)nc(N)n3C2CCCC2)cc1 | 15 to 20 µM |  |
| CCCCCc1ccc(C(=O)Nc2ccc3c(c2)nc(N)n3CC(C)C)cc1 | 10 to 15 µM |  |
| CCCCCc1ccc(C(=O)Nc2ccc3c(c2)nc(N)n3C(C)C)cc1 | 20 to 40 µM |  |
| Nc1nc2cc(NC(=O)c3cc(Br)cc(Br)c3)ccc2n1CCCc1ccccc1 | 5.58 µM |  |
| Cl.Nc1nc2cc(NC(=O)Nc3ccc(Cl)c(Cl)c3)ccc2n1CCCc1ccccc1 | 7.69 µM | Activity (Salmonella typhimurium [2]): Non-Toxic |
| CCCCCCn1c(N)nc2ccc(NC(=O)c3ccc(CCCCC)cc3)cc21 | 10 to 15 µM |  |
| CCCCCc1ccc(C(=O)Nc2ccc3c(c2)nc(N)n3C2CCCCC2)cc1 | 15 to 20 µM |  |
| CCCCCc1ccc(C(=O)Nc2ccc3nc(N)n(CCCC)c3c2)cc1 | 10 to 15 µM |  |
| CCCCCCCCCCn1c(N)nc2cc(NC(=O)c3ccc(CCCCC)cc3)ccc21 | 20 to 40 µM |  |
| CCCOc1ccc(C(=O)Nc2ccc3c(c2)nc(N)n3CCCc2ccccc2)cc1 | 10 to 15 µM |  |
| CCCCCCCCCCCCn1c(N)nc2cc(NC(=O)c3ccc(CCCCC)cc3)ccc21 | 20 to 40 µM |  |
| CCCCc1ccc(C(=O)Nc2ccc3c(c2)nc(N)n3CCCc2ccccc2)cc1 | 10 to 15 µM |  |
| CCCCCc1ccc(C(=O)Nc2ccc3nc(N)n(C(C)C)c3c2)cc1 | 20 to 40 µM |  |
| CCCCCc1ccc(C(=O)Nc2ccc3c(c2)nc(N)n3CCc2cnc[nH]2)cc1 | 20 to 40 µM |  |
| Nc1nc2cc(C(=O)Nc3ccc(Cl)c(Cl)c3)ccc2n1CCCc1ccccc1 | 12.6 µM |  |
| CCCCCc1ccc(C(=O)Nc2ccc3c(c2)nc(N)n3CCCC)cc1 | 15 to 20 µM |  |
| CCCCCc1ccc(C(=O)Nc2ccc3nc(N)n(C)c3c2)cc1 | 20 to 40 µM |  |
| Cl.Nc1nc2cc(NC(=O)c3ccc(Cl)c(Cl)c3)ccc2n1CCCc1ccccc1 | 6.3 µM | Activity (Galleria mellonella): Non-Toxic |
| CCCCCCCCn1c(N)nc2cc(NC(=O)c3ccc(CCCCC)cc3)ccc21 | 6.66 µM |  |
| CCCCCc1ccc(C(=O)Nc2ccc3nc(N)n(CC)c3c2)cc1 | 20 to 40 µM |  |
| CCCCOc1ccc(C(=O)Nc2ccc3c(c2)nc(N)n3CCCc2ccccc2)cc1 | 15 to 20 µM |  |
| Nc1nc2cc(NC(=O)c3ccc(Br)c(Br)c3)ccc2n1CCCc1ccccc1 | 5.38 µM |  |
| CCCCCc1ccc(C(=O)Nc2ccc3c(c2)nc(N)n3C)cc1 | 20 to 40 µM |  |
| CCCc1ccc(C(=O)Nc2ccc3c(c2)nc(N)n3CCCc2ccccc2)cc1 | 15 to 20 µM |  |

Now from value to compound, other results behind:

| IC50 (Salmonella typhimurium [1]) | SMILES | also measured |
| --- | --- | --- |
| 15 to 20 µM | CCCCCCCc1ccc(C(=O)Nc2ccc3c(c2)nc(N)n3CCCc2ccccc2)cc1 |  |
| > 40 µM | CCCCCCCC(=O)Nc1ccc2c(c1)nc(N)n2CCCc1ccccc1 |  |
| 5.22 µM | CCCCCOc1ccc(C(=O)Nc2ccc3c(c2)nc(N)n3CCCc2ccccc2)cc1.Cl | growth inhibition (GI) (Salmonella typhimurium [2]): Non-Toxic |
| > 50 µM | CCCCCCCCCCCCCC(=O)Nc1ccc2c(c1)nc(N)n2CCCc1ccccc1 |  |
| 10.8 µM | CCCCCCn1c(N)nc2cc(NC(=O)c3ccc(CCCCC)cc3)ccc21 |  |
| > 50 µM | CCCCCCCCc1ccc(C(=O)Nc2ccc3c(c2)nc(N)n3CCCc2ccccc2)cc1 |  |
| 9.59 µM | CCCCCc1ccc(C(=O)Nc2ccc3c(c2)nc(N)n3CCCCc2ccccc2)cc1 |  |
| 20 to 40 µM | CCCCCCC(=O)Nc1ccc2c(c1)nc(N)n2CCCc1ccccc1 |  |
| 15 to 20 µM | CCCCCCCCC(=O)Nc1ccc2c(c1)nc(N)n2CCCc1ccccc1 |  |
| 15 to 20 µM | CCCCCCc1ccc(C(=O)Nc2ccc3c(c2)nc(N)n3CCCc2ccccc2)cc1 |  |
| 13.1 µM | CCCCCc1ccc(C(=O)Nc2ccc3c(c2)nc(N)n3CCCc2ccccc2)cc1 |  |
| 10 to 15 µM | CCCCCCCCCCC(=O)Nc1ccc2c(c1)nc(N)n2CCCc1ccccc1 |  |
| 10 to 15 µM | CCCCCCCCCC(=O)Nc1ccc2c(c1)nc(N)n2CCCc1ccccc1 |  |
| > 50 µM | CCCCCCCCCCCC(=O)Nc1ccc2c(c1)nc(N)n2CCCc1ccccc1 |  |
